From ChEMBL document CHEMBL4316617, “Inhibition of the FAD containing ER oxidoreductin 1 (Ero1) protein by EN-460 as a strategy for treatment of multiple myeloma” (Bioorg Med Chem, 2019)
Active and inactive are the calls of the source. The calls are words filed in the database; no cut-off is given here.

Assays:
U-266 [1] = experiment: Cytotoxicity against human U266 cells assessed as reduction in cell viability measured after 72 hrs by MTT assay; assay type: functional, cell-based; settings: U-266, 72 h
How it was run: (§1)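 MM cell lines exposed to compound for 72 h. MTT (50 μl of 2 mg/ml) added for 4 h, formazan dissolved in DMSO, absorbance read at 570 nm. IC50 calculated; mean ± SD of 3 independent experiments.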

MM1.S = experiment: Cytotoxicity against human MM1S cells assessed as reduction in cell viability measured after 72 hrs by MTT assay; assay type: functional, cell-based; how it was run: as §1
[2] = Solubility of the compound in pH 7.4 phosphate buffered saline; assay type: physicochemical; settings: buffer
[3] = tested on: T1, ERO1-like protein alpha (Homo sapiens), Q96HE7 [C104A,C131A,C166A]; experiment: Competitive inhibition of recombinant human Ero1Lalpha C104A/C131A/C166A triple mutant (22 to 468 residues) expressed in Escherichia coli BL21(DE3)-RIL using varying levels of human PDI as substrate by Lineweaver-burk plot analysis
T1 sequence (whole entry): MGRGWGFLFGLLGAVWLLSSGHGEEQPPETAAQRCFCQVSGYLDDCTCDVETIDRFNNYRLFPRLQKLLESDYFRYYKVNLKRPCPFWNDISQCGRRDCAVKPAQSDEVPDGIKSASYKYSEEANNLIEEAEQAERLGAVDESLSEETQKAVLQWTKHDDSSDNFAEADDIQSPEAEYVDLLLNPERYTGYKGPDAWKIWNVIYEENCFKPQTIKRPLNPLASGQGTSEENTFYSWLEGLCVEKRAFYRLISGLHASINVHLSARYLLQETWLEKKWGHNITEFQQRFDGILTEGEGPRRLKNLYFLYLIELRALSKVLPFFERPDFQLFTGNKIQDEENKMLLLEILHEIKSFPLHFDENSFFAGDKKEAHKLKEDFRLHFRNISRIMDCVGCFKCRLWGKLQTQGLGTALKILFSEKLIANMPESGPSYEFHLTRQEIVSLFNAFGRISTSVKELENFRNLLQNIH

[4] = target: Lysine-specific histone demethylase 1A (Homo sapiens, UniProt O60341); experiment: Inhibition of recombinant human LSD1 using ARTK(diMethyl)QTARKSTGGKAPRKQLAPRKQLA as substrate measured after 30 mins by ADHP/horseradish peroxidase coupled fluorescence assay
How it was run: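 LSD-1 activity measured with a commercial kit following the manufacturer's instructions. IC50 fitted, N = 2.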

[5] = target: T2, Amine oxidase [flavin-containing] B (Homo sapiens, UniProt P27338); experiment: Inhibition of MAOB (unknown origin) using kynuramine as substrate
T2 sequence (P27338 whole entry): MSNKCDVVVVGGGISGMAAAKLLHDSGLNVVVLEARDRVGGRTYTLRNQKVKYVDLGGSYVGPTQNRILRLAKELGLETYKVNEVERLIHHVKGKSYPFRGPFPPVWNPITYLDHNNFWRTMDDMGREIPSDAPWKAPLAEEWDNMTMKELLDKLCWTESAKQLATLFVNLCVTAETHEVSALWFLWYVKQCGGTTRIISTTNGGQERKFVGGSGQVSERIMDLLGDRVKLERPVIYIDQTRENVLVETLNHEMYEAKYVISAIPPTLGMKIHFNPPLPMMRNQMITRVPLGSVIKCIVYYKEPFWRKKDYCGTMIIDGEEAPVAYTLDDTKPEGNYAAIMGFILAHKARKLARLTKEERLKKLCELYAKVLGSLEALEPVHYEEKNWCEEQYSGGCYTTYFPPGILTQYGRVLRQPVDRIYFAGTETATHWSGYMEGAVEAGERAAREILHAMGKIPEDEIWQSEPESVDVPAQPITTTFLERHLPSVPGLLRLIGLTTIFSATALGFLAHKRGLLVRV
How it was run: (§2)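 Purchased MAO-A or MAO-B activity measured as kynuramine metabolism, with fluorescence read at Ex 310/Em 380 nm. IC50 fitted, N = 2.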

[6] = target: T3, Amine oxidase [flavin-containing] A (Homo sapiens, UniProt P21397); experiment: Inhibition of MAOA (unknown origin) using kynuramine as substrate; how it was run: as §2
T3 sequence (P21397 whole entry): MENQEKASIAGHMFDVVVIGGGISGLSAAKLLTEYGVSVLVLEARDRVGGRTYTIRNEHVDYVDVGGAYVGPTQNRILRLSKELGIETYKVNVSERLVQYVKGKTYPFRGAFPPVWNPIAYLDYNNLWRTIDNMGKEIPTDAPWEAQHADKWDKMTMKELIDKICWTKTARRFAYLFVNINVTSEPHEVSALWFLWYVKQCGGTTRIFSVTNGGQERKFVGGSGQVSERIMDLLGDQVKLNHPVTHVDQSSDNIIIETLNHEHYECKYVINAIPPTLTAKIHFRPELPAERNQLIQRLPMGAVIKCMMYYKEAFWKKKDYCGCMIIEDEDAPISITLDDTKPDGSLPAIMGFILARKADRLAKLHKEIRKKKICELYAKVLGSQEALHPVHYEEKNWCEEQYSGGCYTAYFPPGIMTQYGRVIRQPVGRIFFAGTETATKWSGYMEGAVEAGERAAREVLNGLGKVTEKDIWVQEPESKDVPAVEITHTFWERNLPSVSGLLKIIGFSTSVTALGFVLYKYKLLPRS

[7] = tested on: T1, ERO1-like protein alpha (Homo sapiens), Q96HE7 [C104A,C131A,C166A]; experiment: (§3) Inhibition of recombinant human Ero1Lalpha C104A/C131A/C166A triple mutant (22 to 468 residues) expressed in Escherichia coli BL21(DE3)-RIL measured after 30 mins by Amplex red dye based fluorescence assay
ERO1-like protein alpha [8] = target: T4, ERO1-like protein alpha (Homo sapiens, UniProt Q96HE7, C104A/C131A/C166A); experiment: as §3
[9] = target: Protein disulfide-isomerase (Homo sapiens) (UniProt P07237); experiment: (§4) Binding affinity to recombinant human His-tagged PDI (18 to 479 residues) expressed in Escherichia coli assessed as melting temperature at 20 uM by SYPRO orange protein gel staining based differential scanning fluorimetry (reference value: 58.86 +/- 0.12 degreeC)
Sequence of Protein disulfide-isomerase (Homo sapiens) (P07237 18-508 limits assumed): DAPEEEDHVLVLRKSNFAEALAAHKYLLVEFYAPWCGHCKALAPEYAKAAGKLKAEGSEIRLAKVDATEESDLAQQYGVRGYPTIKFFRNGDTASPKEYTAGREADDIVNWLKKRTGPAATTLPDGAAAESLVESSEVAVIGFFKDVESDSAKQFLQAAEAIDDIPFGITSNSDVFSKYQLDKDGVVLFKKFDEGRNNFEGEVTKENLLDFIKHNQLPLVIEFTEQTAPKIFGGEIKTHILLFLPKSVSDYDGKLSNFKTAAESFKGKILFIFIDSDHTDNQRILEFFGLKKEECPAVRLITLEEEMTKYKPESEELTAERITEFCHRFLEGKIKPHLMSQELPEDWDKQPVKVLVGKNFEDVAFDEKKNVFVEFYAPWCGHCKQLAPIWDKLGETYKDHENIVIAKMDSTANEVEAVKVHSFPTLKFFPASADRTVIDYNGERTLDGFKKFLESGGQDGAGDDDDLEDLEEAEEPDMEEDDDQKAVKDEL

[10] = tested on: T1, ERO1-like protein alpha (Homo sapiens), Q96HE7 [C104A,C131A,C166A]; experiment: as §4, with “Ero1Lalpha C104A/C131A/C166A triple mutant (22” for “His-tagged PDI (18”, “468” for “479”, “coli BL21(DE3)-RIL” for “coli”, “53.15” for “58.86”, “0.15” for “0.12”
[11] = Solubility of the compound at >200 uM; assay type: physicochemical
PBMC = experiment: Cytotoxicity against PBMC (unknown origin) assessed as cell death; assay type: cell-based
U-266 [12] = experiment: Induction of endoplasmic reticulum stress in human U266 cells assessed as reduction in full length ATF6 measured after 2 to 8 hrs by Western blot analysis; assay type: functional, cell-based
How it was run: (§5)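 U266 cells treated with compound or DMSO for 2, 4 and 8 h. Lysates resolved on 8–10% SDS-PAGE and transferred to PVDF. Blocked in 5% milk/TBST, probed overnight at 4 °C for p-eIF2α, ATF4 and ATF6 (this antibody detects full-length ATF6 only), with β-actin as loading control. Chemiluminescent detection; n = 3.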

U-266 [13] = experiment: Induction of endoplasmic reticulum stress in human U266 cells assessed as increase in eIF2alpha phosphorylation measured after 2 to 8 hrs by Western blot analysis; assay type: functional, cell-based; how it was run: as §5
U-266 [14] = experiment: Induction of apoptosis in human U266 cells at 12.5 to 50 uM measured after 18 hrs by Annexin V-FITC/propidium iodide staining based flow cytometry; assay type: functional, cell-based
How it was run: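 U266 cells treated with compound or DMSO vehicle for 18 h, washed in ice-cold PBS, then stained with Annexin V-FITC/PI in binding buffer for 15 min at 37 °C in the dark. At least 10,000 cells analysed by flow cytometry. Mean ± SD, n = 3 independent experiments.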

U-266 [15] = experiment: Induction of endoplasmic reticulum stress in human U266 cells assessed as increase in ATF4 level measured after 2 to 8 hrs by Western blot analysis; assay type: functional, cell-based; how it was run: as §5
ERO1-like protein alpha [16] = target: T4, ERO1-like protein alpha; experiment: Inhibition of recombinant human Ero1Lalpha C104A/C131A/C166A triple mutant (22 to 468 residues) expressed in Escherichia coli BL21(DE3)-RIL using human PDI as substrate measured after 30 mins by Amplex red dye based fluorescence assay

Question: For `[N-]=[N+]=Nc1ccc(-c2ccc(/C=C3/C(=O)N(c4ccc(Cl)c(C(=O)O)c4)N=C3C(F)(F)F)o2)cc1`, which IC50 (U-266 [1]) is on record?
Answer: Its IC50 is 7.03 µM.

Question: And the IC50 (MM1.S)?
Answer: Its IC50 is 17.3 µM.

Question: What about the solubility [2] of the same compound?
Answer: Its solubility is “Insoluble”.

Question: With `O=C(O)c1cc(N2N=C(C(F)(F)F)/C(=C/c3ccc(-c4ccccc4)o3)C2=O)ccc1Cl` as the compound, how does the inhibition [3] read?
Answer: Its inhibition is “Active”.

Question: What about the IC50 [4] of the same compound?
Answer: Its IC50 is 4.16 µM.

Question: What about the IC50 [5] of the same compound?
Answer: The IC50 was 30.6 µM.

Question: And the IC50 [6]?
Answer: The IC50 was 7.91 µM.

Question: And the IC50 (U-266 [1])?
Answer: Its IC50 is 10.1 µM.

Question: What about the IC50 (MM1.S) of the same compound?
Answer: Its IC50 is 14.7 µM.

Question: And the inhibition [7]?
Answer: The inhibition was “Dose-dependent effect”.

Question: And the IC50 (ERO1-like protein alpha [8])?
Answer: Its IC50 is 12.7 µM.

Question: And the Tm [9]?
Answer: Its Tm is 59.2 °C.

Question: What about the Tm [10] of the same compound?
Answer: Its Tm is 55.9 °C.

Question: And the solubility [11]?
Answer: The solubility was “Insoluble”.

Question: And the Activity (PBMC)?
Answer: Its Activity is “Toxic”.

Question: And the Activity (U-266 [12])?
Answer: The Activity was “Active”.

Question: What about the Activity (U-266 [13]) of the same compound?
Answer: The Activity was “Active”.

Question: And the Activity (U-266 [14])?
Answer: Its Activity is “Active”.

Question: What about the Activity (U-266 [15]) of the same compound?
Answer: The Activity was “Active”.

Question: What about the IC50 (ERO1-like protein alpha [16]) of the same compound?
Answer: The IC50 was 22.1 µM.

Question: Which IC50 (U-266 [1]) does the source give for `[N-]=[N+]=Nc1cccc(-c2ccc(/C=C3/C(=O)N(c4ccc(Cl)c(C(=O)O)c4)N=C3C(F)(F)F)o2)c1` here?
Answer: The IC50 was 14.7 µM.

Question: What about the IC50 (MM1.S) of the same compound?
Answer: Its IC50 is 18.8 µM.

Question: And the inhibition [7]?
Answer: The inhibition was “Dose-dependent effect”.

Question: And the IC50 (ERO1-like protein alpha [8])?
Answer: Its IC50 is 12.2 µM.

Question: And the Tm [9]?
Answer: The Tm was 57.7 °C.

Question: And the Tm [10]?
Answer: Its Tm is 59.8 °C.

Question: And the solubility [11]?
Answer: The solubility was “Insoluble”.
